Assay outcomes (PubChem BioAssay)
Hits are enriched below; roughly 1.2% of the tested compounds scored in any of these assays.
thrombin 1536 = inhibitors of human thrombin; 220,000 tested, 0.26% active; P00734; alpha-thrombin, Boc-VPR-AMC fluorogenic substrate cleavage; inhibition, % at 5 µM;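 active = inhibition at or above 40%; inactive = inhibition below 40%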;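 note: 0% = enzyme with no compound and 100% = wells without enzyme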
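System: human alpha-thrombin protein; Compound dosing: one concentration per compound, 5 µM, with 0.2% DMSO; Timing: reaction at room temperature; Technique: AMC fluorescence, 355/460 nm; Controls: enzyme without compound as high, wells lacking enzyme as low.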
Redox H2O2 prof = compounds producing H2O2 with reducing agent – biochemical, NIH compound library profiling, artefact control for MLSCN library redox annotation, primary screen. 200,000 tested, 0.03% active. activation, % at 10 µM. DTT-dependent redox cycling H2O2, phenol red/HRP absorbance; 100% = 100 µM peroxide control, 0% = buffer. AID 878;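 active = activation of at least 50% relative to the plate's high and low controls in the primary single-dose screen; inactive = activation below 50%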;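 note: compound incubated with DTT at 0.8 mM final as the reducing agent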
FXIa inh 1536 = factor XIa (human) inhibition | 220,000 tested, 0.14% active | purified FXIa, Boc-Glu-Ala-Arg-AMC fluorogenic substrate | AID 798 | inhibition, % at 5 µM;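 active = inhibition of at least 40%; inactive = inhibition below 40%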;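 note: fluorescence of freed AMC excited at 355 nm; 0% = enzyme without compound and 100% = no enzyme blank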
Target sequence (P03951 19-387 limits assumed): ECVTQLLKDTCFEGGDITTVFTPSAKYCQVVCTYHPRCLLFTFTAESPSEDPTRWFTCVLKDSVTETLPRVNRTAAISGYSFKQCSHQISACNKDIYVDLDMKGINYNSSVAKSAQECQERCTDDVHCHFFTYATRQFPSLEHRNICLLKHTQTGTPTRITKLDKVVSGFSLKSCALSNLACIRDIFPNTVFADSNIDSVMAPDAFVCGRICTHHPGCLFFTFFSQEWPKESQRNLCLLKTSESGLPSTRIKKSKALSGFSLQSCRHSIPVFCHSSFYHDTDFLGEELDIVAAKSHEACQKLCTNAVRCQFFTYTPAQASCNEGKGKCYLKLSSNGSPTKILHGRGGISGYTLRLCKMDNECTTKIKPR
Target sequence (P03951 388-625 limits assumed): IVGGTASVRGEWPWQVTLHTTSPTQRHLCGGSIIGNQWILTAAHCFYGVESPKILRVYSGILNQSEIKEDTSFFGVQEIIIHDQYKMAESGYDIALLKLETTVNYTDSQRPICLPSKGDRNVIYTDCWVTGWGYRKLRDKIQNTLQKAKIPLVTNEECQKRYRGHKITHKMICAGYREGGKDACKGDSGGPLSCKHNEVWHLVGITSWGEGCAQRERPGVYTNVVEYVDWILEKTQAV
S1P3 antag = blocks the human S1P3 receptor | CHO S1P3 NFAT-BLA reporter, FRET fluorescence, antagonist mode | inhibition, % at 4.98 µM | 170,000 tested, 0.27% active;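 active = inhibition above the plate cutoff, the mean inhibition of test wells on that plate plus 3 SD, cut at about 28% in these data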;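 note: cells challenged with S1P at its EC80 of 0.8 µM; blue over green emission ratio from cleaved BLA substrate after 4 h stimulation; 0% = S1P-stimulated wells and 100% = unstimulated DMSO-only wells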
hK5 inh = blocks human kallikrein 5 protease activity; recombinant hK5, fluorogenic AMC substrate cleavage; 210,000 tested, 0.59% active; Q9Y337; inhibition, % at 5 µM;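 active = inhibition of 40% or more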;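 note: 0% = enzyme controls without compound and 100% = no-enzyme blanks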
FXIIa inh = inhibitors of human coagulation factor XIIa; inhibition, % at 5 µM; P00748; purified FXIIa, Boc-QGR-AMC fluorogenic substrate, 2 h; 220,000 tested, 0.3% active; in the data active = inhibition above about 40%;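 note: 0% = enzyme with no compound and 100% = blank without enzyme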
Numbers without * were called inactive; / = no result shown.

SMILES	thrombin 1536	Redox H2O2 prof	FXIa inh 1536	S1P3 antag	hK5 inh	FXIIa inh
O=C(CCCN1C(=O)c2ccccc2C1=O)Nc1nnc(C2CC2)s1	-23	0	-6	2	0	10
COc1cccc(C(=O)NNC(=O)Cc2ccc([N+](=O)[O-])cc2)c1	44*	0	-11	-13	10	-8
O=C(CCNS(=O)(=O)c1ccc(Cl)cc1)NCc1cccs1	-3	-1	4	-5	6	13
Cc1ccc(-c2c[n+](CC(=O)Nc3nc(-c4ccc(F)cc4)cs3)c3n2CCC3)cc1	21	0	6	-35	49*	27
COc1ccc(CCNC(=O)c2c(C)nc3ccccn23)cc1OC	-6	0	-2	2	-1	3
O=C(CNC(=O)c1ccccc1)NCC(=O)OCC(=O)c1ccc(F)cc1	16	-1	20	16	80*	31
O=C(CCn1ccc2ccccc21)NC1CCCc2ccccc21 (stereo not drawn)	-3	-1	-3	/	-17	7
O=S(NC1CCCCC1)C12CC3CC(CC(C3)C1)C2 (stereo not drawn)	3	-1	42*	-43	-13	62*
Cc1nnc(NC(=O)c2cccc(F)c2)s1	7	1	4	12	44*	16
Cc1ccc(/C=N/n2cnnc2)s1	18	-4	9	/	53*	16
CC(=O)c1cccc(NC(=O)C2CCCN(S(=O)(=O)c3cccc4cccnc34)C2)c1 (stereo not drawn)	-1	-2	5	-24	-5	13
CCOCCCNS(=O)(=O)c1ccc(NC(=O)c2ccc(OC)c([N+](=O)[O-])c2)cc1	12	-1	42*	4	37	19
Cc1cc(NS(=O)(=O)c2ccc(N3C(=O)C4C5C=CC(C5)C4C3=O)cc2)nc(C)n1 (stereo not drawn)	0	1	67*	-13	-10	4
O=C1NC(=S)N/C1=C\c1ccc(N2CCOCC2)cc1	/	0	5	1	3	10
CCN(Cc1ccccc1)c1ccc(/C=N/NS(=O)(=O)c2ccc(C)c([N+](=O)[O-])c2)cc1	-4	1	-4	1	-8	-3
CN1CCN(c2ccc(CNS(=O)(=O)Cc3ccc(Cl)cc3)cc2)CC1	31	/	33	-11	18	61*
CCCCN(C)C(=O)CS(=O)(=O)Cc1nc(-c2cccc(OC)c2)oc1C	14	-1	13	-10	44*	19
Cc1ccc(NC(=O)ON=C2CCCC2)cc1	32	0	9	-14	44*	20
COc1ccc(NC(=O)COC(=O)CCNS(=O)(=O)c2ccccc2)cc1OC	-2	-2	0	-16	-5	7
Cc1c(C(=O)NCCc2ccccc2)oc2ccc(S(=O)(=O)N3CCC4(CC3)OCCO4)cc12	-1	2	8	/	-6	8
COC(=O)c1cc(NC(=O)CN(c2ccc(OC)cc2)S(=O)(=O)c2ccc(F)cc2)ccc1Cl	0	-1	-2	/	-11	9
COc1ccc(CCNS(=O)(=O)c2ccc3c(c2)OCCO3)cc1OC	24	3	10	/	69*	27
O=[N+]([O-])c1cnn(-c2nc(-c3ccccc3)cc(C(F)(F)F)n2)c1	0	0	-3	8	-6	9
CCCC(=O)n1nc(-c2ccc(C)cc2)nc1NCc1ccco1	58*	0	-2	-10	/	3
Cn1nccc1C(=O)N1CCc2c([nH]c3ccccc23)C1c1ccc(F)cc1 (stereo not drawn)	1	0	-3	-8	-3	7
SMILES	thrombin 1536	Redox H2O2 prof	FXIa inh 1536	S1P3 antag	hK5 inh	FXIIa inh
CCOC(=O)c1sc(NC(=O)/C=C/c2cnn(C)c2C)c(C(=O)OCC)c1C	47*	-4	0	/	9	6
CCOC(=O)c1nnc(-c2cccs2)nc1NC(C)C	4	1	0	/	115*	2
Cc1ccccc1NC(NC(=O)c1cccnc1)C(Cl)(Cl)Cl (stereo not drawn)	-5	0	-4	3	2	5
CCCCCCCCCC(=O)Nn1cnc2ccccc2c1=O	2	-1	31	-1	70*	52*
Cc1ccc2c(C)c(C(=O)Nc3nnc(C)s3)oc2c1	9	-1	23	-46	-2	40*
O=C1Nc2ccc(NS(=O)(=O)c3cccs3)c3cccc1c23	4	0	4	-10	-22	20
COc1ccc(-n2nc(C(=O)c3cccs3)cc(-c3nc4ccccc4[nH]3)c2=N)cc1	57*	2	14	/	-19	20
COc1ccc(C2C=C(c3ccc(Br)cc3)Nc3nc(N4C(=O)CCC4=O)nn32)cc1 (stereo not drawn)	53*	3	-3	35	-85	13
CN(C)c1ccc(CNc2nc(-c3ccccc3)nn2S(C)(=O)=O)cc1	-7	-1	-8	5	-12	3
CCN(CC)c1ccc2cc(-c3nnc(-c4ccccc4)o3)c(=O)oc2c1	2	0	-2	/	-5	6
CC12CCC(C(=O)N3CCN(c4ccccc4)CC3)(CC1=O)C2(C)C (stereo not drawn)	8	1	5	-7	54*	2
O=C(O)/C=C/C(=O)N1CCN(C(c2ccccc2)c2ccccc2)CC1	6	/	4	13	-11	3
Cc1c(C(=O)c2ccccc2)c(=O)n(C)c(=O)n1C	-3	-1	-2	10	/	-95
COc1ccccc1C1C=C(c2ccc(Cl)cc2)Nc2nc(N3C(=O)CCC3=O)nn21 (stereo not drawn)	50*	0	3	3	-34	13
Cc1ccccc1NC(=O)Nc1ccccc1Br	47*	4	17	/	22	16
CC(C)N=Cc1c(O)[nH]c2ccccc12	4	0	14	/	-15	46*
CCCC(C)NC1=NCCCCC1 (stereo not drawn)	16	0	10	/	56*	15
O=C(C1CCCC1)N(c1ccccc1)C1C=CS(=O)(=O)C1 (stereo not drawn)	-2	0	1	-22	-5	13
CC1CCC2(CC1)SCC(=O)N2c1ccccc1 (stereo not drawn)	20	0	21	/	91*	24
CC(=O)Cc1nsc(NC(=O)c2cccc(F)c2)n1	0	-1	25	-7	52*	21
Cc1ccccc1NC(=O)C(=O)Nc1ccccc1C	-1	/	14	1	2	6
O=C(CN1CCN(Cc2ccc(Cl)cc2)CC1)N/N=C/c1c[nH]c2ccccc12	3	-1	-1	-4	7	13
O=C(O)C1CC(O)CN1c1nc(Cl)ccc1[N+](=O)[O-] (stereo not drawn)	0	0	-4	-19	-8	3
COC(=O)CS(=O)(=O)c1nnc([C@H](Cc2ccccc2)NC(=O)OC(C)(C)C)o1	2	3	0	-10	-5	42*
Cc1ccc(-c2nc(CN3CCCCC3)cc(CN3CCCCC3)c2O)cc1	-7	0	-3	-7	-3	6
Cc1nc(C)c(NC(=O)N2CCc3ccccc32)cc1NC(=O)N1CCc2ccccc21	22	0	3	-15	76*	-1
CCCOC(=O)c1c(-c2ccc(C)cc2C)csc1NC(=O)C1C2CCC(O2)C1C(=O)O (stereo not drawn)	0	0	20	12	-8	23
CCCCC1C2C(=O)N(c3ccc(C)cc3)C(=O)C2ON1c1ccccc1 (stereo not drawn)	-1	/	-5	-1	2	10
